According to ChEMBL document CHEMBL2321795, “Solubility-driven optimization of (pyridin-3-yl) benzoxazinyl-oxazolidinones leading to a promising antibacterial agent” (J Med Chem, 2013):
Converted amounts (≈) assume the structure as drawn.

Columns and labels:
Staphylococcus aureus [1] = assay: Antibacterial activity against methicillin-resistant Staphylococcus aureus after 16 hrs by NCCLS agar dilution method; format: functional
Outline: (§1)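 Agar dilution MIC. Stocks were 320 μg/mL in 50% aqueous DMSO, 2-fold serially diluted in sterile water, then diluted 10-fold into Mueller–Hinton agar to give 16–0.03125 μg/mL final. Organisms were grown in MH broth at 35 °C for 8 h and adjusted to 0.5 McFarland. They were spotted onto drug-containing plates with a multipoint inoculator and incubated at 35 °C for 16 h. Linezolid was the positive control.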

Staphylococcus aureus [2] = assay: Antibacterial activity against Staphylococcus aureus ATCC 29213 after 16 hrs by NCCLS agar dilution method; format: functional; details: ATCC 29213, 16 h; outline: as §1
Staphylococcus aureus [3] = assay: Antibacterial activity against methicillin-sensitive Staphylococcus aureus after 16 hrs by NCCLS agar dilution method; format: functional; outline: as §1
Rattus norvegicus [4] = assay: Oral bioavailability in Sprague-Dawley rat at 10 mg/kg; format: ADME, organism-based; details: in vivo
Outline: (§2)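 Rats were dosed orally or by intravenous injection. For prodrugs, all parameters were based on the active parent antibacterial detected in plasma, and each prodrug dose was also given as an equivalent parent dose. Parameters were Cmax, Tmax, elimination T1/2, AUC from the concentration–time curve, clearance and oral bioavailability F.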

Staphylococcus aureus [5] = assay: Antibacterial activity against linezolid-resistant Staphylococcus aureus after 16 hrs by NCCLS agar dilution method; format: functional; outline: as §1
Rattus norvegicus [6] = assay: AUC in Sprague-Dawley rat at 5.6 mg/kg, iv by LC-MS analysis; format: ADME, organism-based, Plasma; set-up: dose 5.6 mg/kg, route intravenous; details: in vivo; outline: as §2
[7] = Cmax in Sprague-Dawley rat at 10 mg/kg, po by LC-MS analysis; format: ADME, organism-based; set-up: dose 10 mg/kg, route oral; details: in vivo; outline: as §2
[8] = Tmax in Sprague-Dawley rat at 10 mg/kg, po by LC-MS analysis; format: ADME, organism-based; set-up: dose 10 mg/kg, route oral; details: in vivo; outline: as §2
[9] = test system: Staphylococcus epidermidis; assay: Antibacterial activity against linezolid-resistant Staphylococcus epidermidis after 16 hrs by NCCLS agar dilution method; format: functional; outline: as §1
[10] = target: Voltage-gated inwardly rectifying potassium channel KCNH2 (Homo sapiens, UniProt Q12809)
[11] = Elimination half life in Sprague-Dawley rat at 10 mg/kg, po by LC-MS analysis; format: ADME, organism-based; set-up: dose 10 mg/kg, route oral; details: in vivo, read-out: beta t1/2 (converted); outline: as §2
Enterococcus faecium [12] = assay: Antibacterial activity against linezolid-resistant Enterococcus faecium after 16 hrs by NCCLS agar dilution method; format: functional; outline: as §1
[13] = Elimination half life in Sprague-Dawley rat at 5.6 mg/kg, iv by LC-MS analysis; format: ADME, organism-based; set-up: dose 5.6 mg/kg, route intravenous; details: in vivo, read-out: beta t1/2 (converted); outline: as §2
[14] = test system: Staphylococcus epidermidis; assay: Antibacterial activity against methicillin-sensitive Staphylococcus epidermidis after 16 hrs by NCCLS agar dilution method; format: functional; outline: as §1
Enterococcus faecalis [15] = assay: Antibacterial activity against linezolid-resistant Enterococcus faecalis after 16 hrs by NCCLS agar dilution method; format: functional; outline: as §1
Enterococcus faecalis [16] = assay: Antibacterial activity against Enterococcus faecalis after 16 hrs by NCCLS agar dilution method; format: functional
Outline: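 Agar dilution MIC per NCCLS, 6 E. faecalis strains. Stock was 320 μg/mL in 50% water/DMSO, serially 2-fold diluted in sterile water, then 10-fold into Mueller–Hinton agar to give 16–0.03125 μg/mL final. Inocula came from MH broth cultures grown 8 h at 35 °C, adjusted to 0.5 McFarland and spotted by multipoint inoculator. Plates were read after 16 h at 35 °C.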

[17] = test system: Staphylococcus epidermidis; assay: Antibacterial activity against methicillin-resistant Staphylococcus epidermidis after 16 hrs by NCCLS agar dilution method; format: functional; outline: as §1
Rattus norvegicus [18] = assay: AUC in Sprague-Dawley rat at 10 mg/kg, po by LC-MS analysis; format: ADME, organism-based, Plasma; set-up: dose 10 mg/kg, route oral; details: in vivo; outline: as §2
Streptococcus pneumoniae = assay: Antibacterial activity against penicillin-resistant Streptococcus pneumoniae after 16 hrs by NCCLS agar dilution method; format: functional; outline: as §1
[19] = Clearance in Sprague-Dawley rat at 5 mg/kg, iv by LC-MS analysis; format: ADME, organism-based; set-up: dose 5 mg/kg, route intravenous; details: in vivo
Outline: (§3)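 Rats received the compound by intravenous injection, with oral dosing run in parallel. Clearance (CLz) is reported in L/h/kg. Elimination half-life (T1/2) is reported in h and was taken from the plasma concentration–time profile.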

Enterococcus faecalis [20] = assay: Ratio of linezolid MIC to compound MIC for linezolid-resistant Enterococcus faecalis; format: functional
Outline: (§4)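 Agar dilution per NCCLS, with linezolid tested alongside as control. Compounds were diluted 2-fold in sterile water, then 10-fold into Mueller–Hinton agar (final 16–0.03125 μg/mL). Strains (E. faecalis 3, E. faecium 3, S. aureus 3, S. epidermidis 1) were grown in MH broth at 35 °C for 8 h, adjusted to 0.5 McFarland, multipoint-inoculated, and incubated at 35 °C for 16 h. The ratio is linezolid MIC over compound MIC.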

Enterococcus faecium [21] = assay: Ratio of linezolid MIC to compound MIC for linezolid-resistant Enterococcus faecium; format: functional; outline: as §4
[22] = AUC in Sprague-Dawley rat at 5 mg/kg, iv by LC-MS analysis; format: ADME, organism-based; set-up: dose 5 mg/kg, route intravenous; details: plasma
Outline: (§5)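 Rats dosed orally or by intravenous injection. AUC is the area under the plasma concentration–time curve. For the prodrug entries, all PK values were based on the amount of the active parent antibacterial detected, not the administered prodrug.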

Staphylococcus aureus [23] = assay: Ratio of linezolid MIC to compound MIC for linezolid-resistant Staphylococcus aureus; format: functional; outline: as §4
[24] = AUC in Sprague-Dawley rat at 15 mg/kg, po by LC-MS analysis; format: ADME, organism-based; set-up: dose 15 mg/kg, route oral; details: plasma; outline: as §5
[25] = test system: Staphylococcus epidermidis; assay: Ratio of linezolid MIC to compound MIC for linezolid-resistant Staphylococcus epidermidis; format: functional; outline: as §4
[26] = Oral bioavailability in Sprague-Dawley rat at 15 mg/kg; format: ADME, organism-based; details: in vivo; outline: as §2
[27] = Tmax in Sprague-Dawley rat at 15 mg/kg, po by LC-MS analysis; format: ADME, organism-based; set-up: dose 15 mg/kg, route oral; details: in vivo; outline: as §2
[28] = Elimination half life in Sprague-Dawley rat at 15 mg/kg, po by LC-MS analysis; format: ADME, organism-based; set-up: dose 15 mg/kg, route oral; details: in vivo, read-out: beta t1/2 (converted); outline: as §2
[29] = Elimination half life in Sprague-Dawley rat at 5 mg/kg, iv by LC-MS analysis; format: ADME, organism-based; set-up: dose 5 mg/kg, route intravenous; details: in vivo, read-out: beta t1/2 (converted); outline: as §3
[30] = Cmax in Sprague-Dawley rat at 15 mg/kg, po by LC-MS analysis; format: ADME, organism-based; set-up: dose 15 mg/kg, route oral; details: in vivo; outline: as §2

Voltage-gated inwardly rectifying potassium channel KCNH2, sequence (Q12809 whole entry): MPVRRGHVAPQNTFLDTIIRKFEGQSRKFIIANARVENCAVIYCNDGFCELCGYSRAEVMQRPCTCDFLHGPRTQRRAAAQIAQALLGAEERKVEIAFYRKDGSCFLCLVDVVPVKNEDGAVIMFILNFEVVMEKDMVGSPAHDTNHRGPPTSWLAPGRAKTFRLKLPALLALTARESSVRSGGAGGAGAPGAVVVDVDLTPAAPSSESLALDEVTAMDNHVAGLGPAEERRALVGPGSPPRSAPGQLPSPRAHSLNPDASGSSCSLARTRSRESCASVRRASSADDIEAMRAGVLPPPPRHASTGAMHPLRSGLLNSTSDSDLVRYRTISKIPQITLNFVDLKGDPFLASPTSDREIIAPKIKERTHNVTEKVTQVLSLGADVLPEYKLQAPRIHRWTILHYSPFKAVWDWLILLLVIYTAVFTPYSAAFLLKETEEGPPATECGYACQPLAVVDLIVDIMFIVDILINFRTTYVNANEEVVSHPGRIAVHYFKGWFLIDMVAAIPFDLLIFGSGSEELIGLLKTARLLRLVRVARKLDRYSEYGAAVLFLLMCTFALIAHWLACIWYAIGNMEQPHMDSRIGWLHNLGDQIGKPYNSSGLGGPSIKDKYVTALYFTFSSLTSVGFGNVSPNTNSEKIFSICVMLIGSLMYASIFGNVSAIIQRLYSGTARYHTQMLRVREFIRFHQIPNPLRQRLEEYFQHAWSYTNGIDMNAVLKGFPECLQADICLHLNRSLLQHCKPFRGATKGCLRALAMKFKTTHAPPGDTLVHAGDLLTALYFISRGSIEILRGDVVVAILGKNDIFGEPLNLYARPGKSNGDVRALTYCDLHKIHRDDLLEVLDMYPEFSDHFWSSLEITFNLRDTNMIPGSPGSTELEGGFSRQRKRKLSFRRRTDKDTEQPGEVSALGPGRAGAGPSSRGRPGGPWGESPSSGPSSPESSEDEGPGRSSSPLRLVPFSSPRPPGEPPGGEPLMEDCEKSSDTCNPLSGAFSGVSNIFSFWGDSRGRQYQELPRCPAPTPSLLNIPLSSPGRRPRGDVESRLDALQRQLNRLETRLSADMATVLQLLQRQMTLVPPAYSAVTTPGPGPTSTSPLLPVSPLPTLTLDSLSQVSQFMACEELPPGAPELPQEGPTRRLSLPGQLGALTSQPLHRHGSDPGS

SMILES | MIC (Staphylococcus aureus [1]) | MIC (Staphylococcus aureus [2]) | MIC (Staphylococcus aureus [3]) | MIC (Staphylococcus aureus [5]) | MIC [9] | IC50 [10] | MIC (Enterococcus faecium [12]) | MIC [14] | MIC (Enterococcus faecalis [15]) | MIC (Enterococcus faecalis [16]) | MIC [17] | MIC (Streptococcus pneumoniae) | also measured
O=C1OC(CO)CN1c1ccc(-c2ccc3c(c2)OC[C@H]2[C@H](CO)OC(=O)N32)cn1 (stereo partly drawn) | 0.5 µg/mL (≈ 1.21 µM) | 0.5 µg/mL (≈ 1.21 µM) | 0.5 µg/mL (≈ 1.21 µM) | 8 µg/mL (≈ 19.4 µM) | 4 µg/mL (≈ 9.68 µM) | > 40 µM | 4 µg/mL (≈ 9.68 µM) | 0.25 µg/mL (≈ 0.605 µM) | 4 µg/mL (≈ 9.68 µM) | 0.5 µg/mL (≈ 1.21 µM) | 0.5 µg/mL (≈ 1.21 µM) | 0.5 µg/mL (≈ 1.21 µM) | F (Rattus norvegicus [4]): 27.5%; AUC (Rattus norvegicus [6]): 2800 ng·h/mL; Cmax [7]: 332 ng/mL; Tmax [8]: 0.38 h; half-life [11]: 2.25 h; half-life [13]: 1.08 h; AUC (Rattus norvegicus [18]): 1491 ng·h/mL
CN1C[C@@H](c2ccc(-c3ccc4c(c3)OC[C@H]3[C@H](CO)OC(=O)N43)cn2)OC1=O | 0.5 µg/mL (≈ 1.26 µM) | 0.5 µg/mL (≈ 1.26 µM) | 0.5 µg/mL (≈ 1.26 µM) | 4 µg/mL (≈ 10.1 µM) | 2 µg/mL (≈ 5.03 µM) | > 40 µM | 2 µg/mL (≈ 5.03 µM) | 0.25 µg/mL (≈ 0.629 µM) | 2 µg/mL (≈ 5.03 µM) | 1 µg/mL (≈ 2.52 µM) | 0.25 µg/mL (≈ 0.629 µM) | 0.5 µg/mL (≈ 1.26 µM) | clearance [19]: 53.7 mL/min/kg; Ratio (Enterococcus faecalis [20]): 4; Ratio (Enterococcus faecium [21]): 4; AUC [22]: 1560 ng·h/mL; Ratio (Staphylococcus aureus [23]): 4; AUC [24]: 2170 ng·h/mL; Ratio [25]: 4; bioavailability [26]: 44.8%; Tmax [27]: 1 h; half-life [28]: 1.93 h; half-life [29]: 2.51 h; Cmax [30]: 809 ng/mL
